Data reported in ChEMBL document CHEMBL4732199, “Potent and orally bioavailable CDK8 inhibitors: Design, synthesis, structure-activity relationship analysis and biological evaluation” (Eur J Med Chem, 2021).
Active and inactive are the calls of the source. The calls are words filed in the database; no cut-off is given here.

How the values were obtained:
[1] = target: T1, Cyclin-dependent kinase 5/CDK5 activator 1 (Homo sapiens) (UniProt Q00535+Q15078); experiment: Inhibition of CDK5/p25 (unknown origin) at 1 uM; assay type: protein-complex assay
T1 sequence (Q00535 whole entry): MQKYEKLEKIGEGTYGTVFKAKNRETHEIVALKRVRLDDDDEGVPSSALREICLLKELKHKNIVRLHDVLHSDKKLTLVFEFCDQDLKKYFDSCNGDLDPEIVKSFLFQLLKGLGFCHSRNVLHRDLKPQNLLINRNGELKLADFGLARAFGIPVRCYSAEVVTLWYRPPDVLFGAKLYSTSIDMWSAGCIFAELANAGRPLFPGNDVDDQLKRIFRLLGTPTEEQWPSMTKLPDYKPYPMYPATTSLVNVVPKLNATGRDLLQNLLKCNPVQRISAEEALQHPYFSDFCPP
T1 sequence (Q15078 99-307 partner limits assumed): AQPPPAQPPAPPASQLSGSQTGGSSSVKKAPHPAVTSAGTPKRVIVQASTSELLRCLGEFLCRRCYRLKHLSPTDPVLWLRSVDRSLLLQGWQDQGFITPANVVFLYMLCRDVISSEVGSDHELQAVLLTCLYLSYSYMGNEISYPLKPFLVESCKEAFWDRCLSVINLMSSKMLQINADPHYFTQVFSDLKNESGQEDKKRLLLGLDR
Outline: (§1)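 Residual activity of each kinase with compound at 1 µM, measured in a contracted radioisotope-based kinase profiling assay and expressed as % kinase activity remaining.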

[2] = Tmax in BALB/c mouse at 2 mg/kg, iv measured up to 24 hrs by LC-MS/MS analysis; conditions: in vivo
[3] = Half life in BALB/c mouse at 10 mg/kg, po measured up to 24 hrs by LC-MS/MS analysis; conditions: in vivo
[4] = test system: Glycogen synthase kinase-3 beta (Homo sapiens), P49841 [UNDEFINED MUTATION]; experiment: Inhibition of human GSKbeta H350L mutant (2 to 3nd residues) at 1 uM using YRRAAVPPSPSLSRHSSPHQS(p) EDEEE as substrate incubated for 40 mins in presence of [gamma-33P]-ATP by scintillation counting method relative to control
Sequence of Glycogen synthase kinase-3 beta (Homo sapiens), P49841 [UNDEFINED MUTATION] (P49841 whole entry, looked up, stated change not applied): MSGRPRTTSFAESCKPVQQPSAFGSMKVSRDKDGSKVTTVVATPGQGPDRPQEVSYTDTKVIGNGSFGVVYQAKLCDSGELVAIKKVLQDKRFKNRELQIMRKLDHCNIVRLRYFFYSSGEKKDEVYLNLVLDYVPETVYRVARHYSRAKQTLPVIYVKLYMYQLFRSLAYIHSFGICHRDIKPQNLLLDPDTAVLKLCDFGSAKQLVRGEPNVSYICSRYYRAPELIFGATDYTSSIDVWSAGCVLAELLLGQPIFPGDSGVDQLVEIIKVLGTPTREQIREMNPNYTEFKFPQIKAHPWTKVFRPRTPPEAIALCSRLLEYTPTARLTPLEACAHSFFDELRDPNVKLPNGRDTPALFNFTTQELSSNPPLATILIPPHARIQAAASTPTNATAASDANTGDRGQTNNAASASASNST
Outline: (§2)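 Single-point screen of residual kinase activity (%) at 1 µM compound. Run as a contract radiometric [γ-33P]-ATP kinase assay, either the KinaseProfiler service or the HotSpot assay. ATP was set at the experimentally determined Km(ATP) of each kinase.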

THP-1 = experiment: Growth inhibition human THP1 cells after 72 hrs by resazurin or MTT assay; assay type: functional
Outline: (§3)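 Tumour cell lines kept in RPMI-1640, DMEM or MEM with 10% FBS at 37 °C, 5% CO2, mycoplasma-free. Exposure lasted 72 h. Viability was read by MTT for adherent solid-tumour lines and by resazurin for suspension leukaemia lines. GI50 came from nonlinear regression, given as mean ± standard deviation of at least two replicates unless stated otherwise.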

[5] = target: CDK9/cyclin T1 (Homo sapiens) (UniProt O60563+P50750); experiment: Inhibition of CDK9/Cyclin T1 (unknown origin) at 1 uM relative to control; assay type: protein-complex assay; outline: as §1
[6] = target: Cyclin-dependent kinase 4/cyclin D1 (Homo sapiens) (UniProt P11802+P24385); experiment: Inhibition of CDK4/cyclin-D1 (unknown origin) at 1 uM; assay type: protein-complex assay; outline: as §1
[7] = Toxicity in BALB/c mouse assessed as B cells at 70 mg/kg, po administered once daily for 7 days and measured on day 15 by flow cytometric analysis; assay type: organism-based; conditions: in vivo, 168 h, time 7 day
[8] = Toxicity in BALB/c mouse assessed as granulocytes at 70 mg/kg, po administered once daily for 7 days and measured on day 15 by flow cytometric analysis; assay type: organism-based; conditions: in vivo, 168 h, time 7 day
MOLM-13 = experiment: Growth inhibition human MOLM-13 cells after 72 hrs by resazurin or MTT assay; assay type: functional; outline: as §3
MV4-11 = experiment: Growth inhibition of human MV4-11 cells after 72 hrs by resazurin staining based assay; assay type: functional
Outline: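 MV4-11 leukaemia cells grown in medium with 10% FBS at 37 °C, 5% CO2. Growth was read by a 72-h resazurin viability assay. GI50 was obtained by nonlinear regression and reported as mean ± standard deviation of at least two replicates.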

[9] = target: CDK7/Cyclin H/MNAT1 (Homo sapiens) (UniProt P51946+P50613+P51948); experiment: Inhibition of CDK7/cyclin H/MNAT1 (unknown origin) at 1 uM; assay type: protein-complex assay; outline: as §1
[10] = target: Cyclin-dependent kinase 1/cyclin B1 (Homo sapiens, UniProt P06493); experiment: Inhibition of CDK1/cyclin-B (unknown origin); assay type: protein-complex assay
Sequence of Cyclin-dependent kinase 1/cyclin B1 (P06493 whole entry): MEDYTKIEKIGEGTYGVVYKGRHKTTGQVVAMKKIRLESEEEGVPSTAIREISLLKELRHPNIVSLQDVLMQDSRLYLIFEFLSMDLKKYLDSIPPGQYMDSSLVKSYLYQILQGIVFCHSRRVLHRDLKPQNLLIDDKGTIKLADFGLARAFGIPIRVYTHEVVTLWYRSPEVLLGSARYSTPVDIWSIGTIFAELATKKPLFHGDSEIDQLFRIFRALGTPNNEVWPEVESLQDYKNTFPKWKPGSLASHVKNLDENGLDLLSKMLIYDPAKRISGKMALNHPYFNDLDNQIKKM
Sequence of Cyclin-dependent kinase 1/cyclin B1 (P14635 whole entry, further chain): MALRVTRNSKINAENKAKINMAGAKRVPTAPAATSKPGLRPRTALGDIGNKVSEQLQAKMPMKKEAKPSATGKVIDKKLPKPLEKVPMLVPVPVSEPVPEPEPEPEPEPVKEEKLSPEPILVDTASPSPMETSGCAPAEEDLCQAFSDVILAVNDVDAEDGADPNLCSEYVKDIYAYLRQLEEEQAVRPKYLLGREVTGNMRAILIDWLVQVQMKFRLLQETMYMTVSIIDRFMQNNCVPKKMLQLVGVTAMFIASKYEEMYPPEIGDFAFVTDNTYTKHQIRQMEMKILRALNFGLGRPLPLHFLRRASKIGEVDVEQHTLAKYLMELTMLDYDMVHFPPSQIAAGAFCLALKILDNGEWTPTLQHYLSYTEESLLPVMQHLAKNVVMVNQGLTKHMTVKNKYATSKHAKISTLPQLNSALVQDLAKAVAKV
Outline: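 IC50 measured in a contracted radiometric kinase assay with ATP at the experimentally determined Km(ATP) of each kinase. Apparent Ki was derived by Cheng-Prusoff: Ki = IC50/(1+[ATP]/Km(ATP)).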

[11] = Cmax in Sprague-Dawley rat at 20 mg/kg, po measured up to 24 hrs by LC-MS/MS analysis; assay type: ADME, organism-based; set-up: route oral, dose 20 mg/kg, time <=24; conditions: in vivo
[12] = Cmax in BALB/c mouse at 2 mg/kg, iv measured up to 24 hrs by LC-MS/MS analysis; conditions: in vivo
COLO 205 = experiment: Growth inhibition human COLO 205 cells after 72 hrs by resazurin or MTT assay; assay type: functional; outline: as §3
Kasumi 1 = experiment: Growth inhibition human Kasumi-1 cells after 72 hrs by resazurin or MTT assay; assay type: functional; outline: as §3
[13] = target: Cyclin-dependent kinase 1/cyclin B1 (Homo sapiens) (UniProt P06493+P14635); experiment: Inhibition of CDK1/cyclin-B (unknown origin) at 1 uM relative to control; assay type: protein-complex assay; outline: as §1
Sequence of Cyclin-dependent kinase 1/cyclin B1 (Homo sapiens) (P06493 whole entry, looked up): as the sequence (P06493 whole entry) above
Sequence of Cyclin-dependent kinase 1/cyclin B1 (Homo sapiens) (P14635 whole entry, looked up): as the sequence (P14635 whole entry, further chain) above

[14] = AUC in BALB/c mouse at 10 mg/kg, po measured up to 24 hrs by LC-MS/MS analysis; conditions: in vivo
KG-1a = experiment: Growth inhibition human KG-1a cells after 72 hrs by resazurin or MTT assay; assay type: functional; outline: as §3
KG-1 = experiment: Growth inhibition human KG-1 cells after 72 hrs by resazurin or MTT assay; assay type: functional; outline: as §3
[15] = Toxicity in BALB/c mouse assessed as increase in dead splenocytes at 70 mg/kg, po administered once daily for 7 days and measured on day 15 by flow cytometric analysis; assay type: organism-based; conditions: in vivo, 168 h, time 7 day
[16] = Toxicity in BALB/c mouse assessed as increase in body weight at 70 mg/kg, po administered once daily for 7 days and measured on day 15 relative to control; assay type: organism-based; conditions: in vivo, 168 h, time 7 day
[17] = Cmax in BALB/c mouse at 10 mg/kg, po measured up to 24 hrs by LC-MS/MS analysis; conditions: in vivo
[18] = test system: Glycogen synthase kinase-3 alpha (Homo sapiens), P49840 [UNDEFINED MUTATION]; experiment: Inhibition of human GSKalpha S449A mutant (2 to 3nd residues) at 1 uM using YRRAAVPPSPSLSRHSSPHQS(p) EDEEE as substrate incubated for 40 mins in presence of [gamma-33P]-ATP by scintillation counting method relative to control; outline: as §2
Sequence of Glycogen synthase kinase-3 alpha (Homo sapiens), P49840 [UNDEFINED MUTATION] (P49840 whole entry, looked up, stated change not applied): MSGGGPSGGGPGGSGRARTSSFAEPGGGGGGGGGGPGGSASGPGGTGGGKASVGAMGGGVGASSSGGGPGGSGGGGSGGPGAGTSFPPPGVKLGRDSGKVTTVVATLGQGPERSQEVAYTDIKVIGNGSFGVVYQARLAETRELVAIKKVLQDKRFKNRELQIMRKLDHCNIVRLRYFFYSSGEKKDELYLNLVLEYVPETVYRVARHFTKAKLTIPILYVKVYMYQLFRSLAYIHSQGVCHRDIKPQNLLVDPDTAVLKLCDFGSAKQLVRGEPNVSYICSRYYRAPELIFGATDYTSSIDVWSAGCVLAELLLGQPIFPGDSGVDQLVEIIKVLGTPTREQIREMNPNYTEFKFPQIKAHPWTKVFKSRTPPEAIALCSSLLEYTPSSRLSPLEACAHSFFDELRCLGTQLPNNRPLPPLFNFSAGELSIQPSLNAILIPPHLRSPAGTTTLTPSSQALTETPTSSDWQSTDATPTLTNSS

[19] = Clearance in Sprague-Dawley rat at 5 mg/kg, iv measured up to 24 hrs by LC-MS/MS analysis; assay type: ADME, organism-based; conditions: in vivo
[20] = target: T1, Cyclin-dependent kinase 5/CDK5 activator 1 (Homo sapiens); experiment: Inhibition of CDK5/p35 (unknown origin) at 1 uM; assay type: protein-complex assay; outline: as §1
[21] = target: CDK2/Cyclin A2 (Homo sapiens) (UniProt P24941+P20248); experiment: Inhibition of CDK2/cyclin-A (unknown origin) at 1 uM; assay type: protein-complex assay; outline: as §1
U-937 = experiment: Growth inhibition human U-937 cells after 72 hrs by resazurin or MTT assay; assay type: functional; outline: as §3
[22] = Volume of distribution at steady state in BALB/c mouse at 2 mg/kg, iv measured up to 24 hrs by LC-MS/MS analysis; conditions: in vivo, read-out: Vdss
[23] = Half life in Sprague-Dawley rat at 20 mg/kg, po measured up to 24 hrs by LC-MS/MS analysis; assay type: ADME, organism-based; conditions: in vivo
[24] = target: CDK6/cyclin D3 (Homo sapiens) (UniProt P30281+Q00534); experiment: Inhibition of CDK6/cyclin-D3 (unknown origin) at 1 uM; assay type: protein-complex assay; outline: as §1
[25] = target: CDK3/Cyclin E (Homo sapiens) (UniProt P24864+Q00526); experiment: Inhibition of CDK3/cyclin-E (unknown origin) at 1 uM; assay type: protein-complex assay; outline: as §1
Sequence of CDK3/Cyclin E (Homo sapiens) (P24864 whole entry, looked up): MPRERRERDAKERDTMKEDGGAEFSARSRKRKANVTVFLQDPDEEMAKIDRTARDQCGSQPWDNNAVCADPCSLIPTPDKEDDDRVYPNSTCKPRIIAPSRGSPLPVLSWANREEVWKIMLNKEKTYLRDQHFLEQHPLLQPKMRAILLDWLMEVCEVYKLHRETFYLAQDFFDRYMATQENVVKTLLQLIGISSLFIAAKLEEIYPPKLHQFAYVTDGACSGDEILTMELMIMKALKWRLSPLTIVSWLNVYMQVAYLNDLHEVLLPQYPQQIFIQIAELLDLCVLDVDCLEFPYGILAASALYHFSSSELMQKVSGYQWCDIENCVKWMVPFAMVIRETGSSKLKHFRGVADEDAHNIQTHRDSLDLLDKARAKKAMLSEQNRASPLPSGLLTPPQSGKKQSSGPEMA
Sequence of CDK3/Cyclin E (Homo sapiens) (Q00526 whole entry, looked up): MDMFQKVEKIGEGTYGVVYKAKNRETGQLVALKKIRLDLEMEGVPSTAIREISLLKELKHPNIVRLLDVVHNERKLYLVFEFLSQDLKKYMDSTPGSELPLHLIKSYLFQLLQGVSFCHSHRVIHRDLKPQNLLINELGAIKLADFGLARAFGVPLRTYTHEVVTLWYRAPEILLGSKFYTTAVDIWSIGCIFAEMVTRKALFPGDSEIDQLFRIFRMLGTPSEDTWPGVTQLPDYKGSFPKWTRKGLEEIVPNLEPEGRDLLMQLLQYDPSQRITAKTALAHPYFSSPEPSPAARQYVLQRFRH

| Compound | GI50 (THP-1) [µM] | Activity [7] | Activity [8] | GI50 (MOLM-13) [µM] | GI50 (MV4-11) [µM] | Cmax [11] [µM] | GI50 (COLO 205) [µM] | GI50 (Kasumi 1) [µM] | GI50 (KG-1a) [µM] | GI50 (KG-1) [µM] | Activity [15] | clearance [19] [mL/min/kg] | GI50 (U-937) [µM] | half-life [23] [h] | other results |
| --- | --- | --- | --- | --- | --- | --- | --- | --- | --- | --- | --- | --- | --- | --- | --- |
| O=C1NCCC12CCN(c1c(Cl)cncc1-c1cc3ccccc3o1)CC2 | > 50 | Non-Toxic | Non-Toxic | 6.18 | 0.36 | 2.77 | > 50 | > 50 | 19.55 | 7.13 | Non-Toxic | 23.2 | 1.36 | 2.24 | inhibition [1]: inactive; Tmax [2]: 2.4 min; half-life [3]: 1.11 h; inhibition [4]: > 50%; inhibition [5]: > 50%; inhibition [6]: inactive; inhibition [9]: inactive; Ki [10]: 1.89 µM; Cmax [12]: 3.44 µM; inhibition [13]: > 50%; AUC at 24 h [14]: 2.3 µM·h; Activity [16]: 12%; Cmax [17]: 5.01 µM; inhibition [18]: > 50%; inhibition [20]: inactive; inhibition [21]: inactive; Vd [22]: 1.99 L/kg; inhibition [24]: inactive; inhibition [25]: inactive |
| Cn1cc(-c2ccc(-c3cncc(Cl)c3N3CCC4(CCNC4=O)CC3)cc2)cn1 | > 50 | Non-Toxic | Non-Toxic | 2.8 | 0.03 | 4.06 | 37.7 | 37 | 32.71 | 19.98 | Non-Toxic | 20 | 22.4 | 4.24 |  |
